Screening results from PubChem BioAssay.
RGS4 block: RGS4 inhibitors, primary screen, cell-based, HEK293 M3R inducible RGS4, calcium flux; Fluo-4 calcium flux; stronger effect = higher value; triggered by carbachol at its EC20; 310,000 tested, 0.45% active; Regulator of G-protein signaling 4 (Homo sapiens), P49798; AID 463165, 2010; B-score at 10 µM;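 active means B-score, a plate-corrected calcium signal, over three deviations above library mean, with baseline fluorescence within five deviations of library mean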;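 further: RGS4 expression induced by doxycycline in cells with stable M3 receptor; B-score is computed from the integrated fluorescence ratio over baseline after carbachol; higher B-score means a larger calcium signal and so more RGS4 inhibition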
Target sequence (P49798 whole entry, looked up): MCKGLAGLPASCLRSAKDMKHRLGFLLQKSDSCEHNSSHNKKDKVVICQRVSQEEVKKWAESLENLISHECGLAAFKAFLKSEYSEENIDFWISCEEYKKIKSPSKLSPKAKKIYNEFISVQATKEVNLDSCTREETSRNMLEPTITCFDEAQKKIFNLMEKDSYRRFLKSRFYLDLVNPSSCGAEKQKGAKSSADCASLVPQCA
MrgX1 PAM: positive allosteric modulators of MrgX1, primary screen, HEK293 cells, Fluo-4 calcium flux | Mas-related G-protein coupled receptor member X1 (Homo sapiens), Q96LB2 | FDSS; stronger effect = higher value | B-score at 10 µM | 310,000 tested, 0.63% active | AID 588675, 2011;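 active means plate-corrected calcium response at least 3 library SD above typical, normal starting fluorescence, not activating the receptor alone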;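 further: compound read alongside a low EC10 to EC30 dose of BAM8-22 agonist; peak minus trough fluorescence over baseline measured at the second addition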
Target sequence (Q96LB2 whole entry, looked up): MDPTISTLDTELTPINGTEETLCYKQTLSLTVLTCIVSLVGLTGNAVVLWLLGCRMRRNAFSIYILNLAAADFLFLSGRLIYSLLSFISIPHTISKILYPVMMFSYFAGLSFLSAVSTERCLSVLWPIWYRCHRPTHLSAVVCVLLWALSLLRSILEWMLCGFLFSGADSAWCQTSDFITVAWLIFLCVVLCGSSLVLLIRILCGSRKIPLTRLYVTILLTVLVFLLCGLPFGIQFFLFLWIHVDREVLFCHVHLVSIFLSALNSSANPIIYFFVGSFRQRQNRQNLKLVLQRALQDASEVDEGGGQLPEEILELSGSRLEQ
MrgX1 ag: agonists of human MrgX1 receptor, primary screen, HEK293 cells, Fluo-4 calcium flux. 310,000 tested, 0.44% active. B-score at 10 µM. Fluo-4 calcium fluorescence, agonist mode; stronger effect = higher value. AID 588627, 2011;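 active means calcium response B-score plate-corrected fluorescence ratio at least 3 library SD, with starting fluorescence B-score inside 5 SD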
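Test system: HEK293 cells stably expressing human MrgX1 receptor; Input: fifteen thousand cells per well; Dosing: compound delivered in addition one of three; Schedule: overnight seeding, then 1 h dark dye loading; Technique: Fluo-4 NW calcium fluorescence; Measure: B-scored fluorescence response ratio; Controls: positive and negative controls per plate.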
MrgX1 antag: antagonists of human MrgX1 receptor, primary screen, HEK293 cells, Fluo-4 calcium flux; B-score at 10 µM; 310,000 tested, 1.3% active; AID 588676, 2011; BAM8-22 antagonism; stronger effect = lower value; Mas-related G-protein coupled receptor member X1 (Homo sapiens), Q96LB2;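 active means calcium-response B-score plate-corrected more than 3 library SD below zero, starting fluorescence within 5 deviations, no agonist response on first addition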;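 further: peak minus trough fluorescence over baseline after final BAM8-22 challenge near maximal dose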
RGS4 act: RGS4 potentiators or activators, primary screen, cell-based, HEK293 M3R inducible RGS4, calcium flux; carbachol calcium flux Fluo4; stronger effect = lower value; B-score at 10 µM; 310,000 tested, 0.92% active; AID 463111, 2010;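 active means B-score of the integrated calcium signal more than 4 SD below the library mean, with starting fluorescence not abnormally high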;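 further: negative B-score means reduced calcium response which marks RGS4 activation or potentiation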
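Reagent: ECmax carbachol challenge; Test system: M3R-expressing HEK293 line, RGS4 induced by doxycycline; Schedule: overnight RGS4 induction, 30 min dye load 37 °C, 20 min compound RT; Detection: calcium dye Fluo4 fluorescence; Read-out: Agonist-evoked peak-minus-minimum fluorescence over baseline, integrated ratio, B score.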
MrgX1 ag confirm: MrgX1 receptor agonists, duplicate retest, confirmation, HEK293 cells, Fluo-4 calcium flux | Fluo-4 calcium fluorescence, FDSS | AID 602412, 2012 | shares compounds with MrgX1 ag | activation, % at 10 µM | 600 tested, 78% active;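 active means calcium signal rise, corrected for plate position, at least 3 library SD high, with starting brightness within 5 such deviations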
HEK293 Ca flux: nonspecific calcium signal in parental HEK293, confirmation, counter-screen for MrgX1 antagonist project, parental HEK293 cells, Fluo-4 calcium flux | fluorescence ratio F(max-min)/F0 at 10 µM | 4,000 tested, 2% active | Fluo-4 calcium fluorescence, FDSS | shares compounds with MrgX1 antag;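 active means duplicate-averaged calcium fluorescence ratio at least three times the standard deviation of buffer wells, a nonspecific response in parental cells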
HEK293 Ca counter: calcium response in parental HEK293 cells, primary screen, counter-screen for MrgX1 allosteric activator project, cell-based, Fluo-4 calcium flux, duplicate; Fluo-4 fluorescence ratio; stronger effect = higher value; fluorescence ratio F(max-min)/F0 at 10 µM; 4,000 tested, 0.4% active; AID 624114, 2012; shares compounds with MrgX1 antag;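 active means calcium fluorescence ratio, averaged over duplicates, at least 3 SD of the buffer-well ratio, meaning a nonspecific response in receptor-free cells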;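 further: untransfected parental HEK293 lacking MrgX1 used as counterscreen for MrgX1 allosteric activators; fluorescence change taken during the second addition on a kinetic imager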
HEK293 Ca cntr2: calcium response in parental HEK293 cells, primary screen, counter-screen for MrgX1 agonist project, cell-based, Fluo-4 calcium flux, duplicate, agonist mode; shares compounds with MrgX1 antag; Fluo-4 calcium fluorescence (FDSS); stronger effect = higher value; fluorescence ratio F(max-min)/F0 at 10 µM; 4,000 tested, 8.7% active; AID 624115, 2012;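 active means calcium fluorescence ratio at least three times the spread of buffer wells, meaning a non-specific response in parental cells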
The depositor's hits bear a star; i = inactive; . = no result shown. Most compounds without a hit are left out; they make up all but 3.5% or so of the library.

SMILES	RGS4 block	MrgX1 PAM	MrgX1 ag	MrgX1 antag	RGS4 act	MrgX1 ag confirm	HEK293 Ca flux	HEK293 Ca counter	HEK293 Ca cntr2
O=C(NCc1ccccc1)C(c1ccncc1)N(C(=O)c1ccccn1)c1ccccc1 (stereo not given)	i	i	i	i	i	.	.	.	.
COc1cc2c(cc1OC)C(c1ccccc1C(F)(F)F)CC(=O)N2 (stereo not given)	i	i	29*	i	i	i	i	i	i
O=C(O)c1cnc2[nH]c3ccccc3n2c1=O	i	i	i	i	i	.	.	.	.
CCOC(=O)Cc1csc(N/C(=N/S(=O)(=O)c2ccc(F)cc2F)c2ccccc2)n1	i	i	30*	i	i	182%*	i	i	i
CCOC(=O)N1CCN(S(=O)(=O)c2ccc(C(=O)N(CCCN(C)C)c3nc4ccc(Cl)cc4s3)cc2)CC1	i	i	i	i	i	.	.	.	.
Nc1nc2ccccc2n1CCOc1ccc(F)cc1	i	i	41*	i	i	134%*	i	i	i
CCC(=O)N1CCc2cc(S(=O)(=O)CCC(=O)NCc3cccc(OC)c3)ccc21	i	i	i	i	i	.	.	.	.
O=c1c2cc(Br)ccc2nc(-c2ccc(Cl)cc2)n1O	i	i	143*	i	i	661%*	i	i	129*
C/C(=N\NC(=O)COc1ccc(C)cc1Br)c1cc([N+](=O)[O-])cs1	i	i	i	i	i	.	.	.	.
O=C(NCCn1cccn1)C1CCC(=O)N(CCc2ccc(Cl)cc2)C1 (stereo not given)	i	i	i	i	i	.	.	.	.
C=CCOC(=O)C1=C(C)OC(N)=C(C#N)C1c1ccccc1F (stereo not given)	i	i	27*	i	i	173%*	i	i	i
O=C(CC(=O)c1ccccc1)Nc1ccccn1	i	i	i	i	i	.	.	.	.
Cc1cc(N2CCCCC2)nc(N)n1	i	i	101*	i	i	520%*	i	i	123*
O=C1CC(O)(C(F)(F)F)Oc2c1ccc1ccccc21 (stereo not given)	i	i	90*	i	i	565%*	i	i	103*
Cc1ccc(C(C(=O)NC2CCCCC2)N(Cc2cccnc2)C(=O)c2csnn2)cc1 (stereo not given)	i	i	i	i	i	.	.	.	.
COc1ccc(C(=O)NC(=S)NNC(=O)[C@H]2C[C@@H]2c2ccccc2)cc1OC	i	i	67*	i	i	378%*	i	i	72*
O=C1NC2(CCCCCC2)C(=O)N1Cc1ccccc1Br	i	i	i	i	i	.	.	.	.
CC(C)(C)C(=O)NC(=S)NNC(=O)c1sc2ccccc2c1Cl	i	i	142*	i	i	917%*	i	i	177*
C1=CCN(Cc2ccccc2)C1	i	i	i	i	i	.	.	.	.
CCOC(=O)c1cc2c(ccn2C)n1Cc1ccc(C#N)cc1	i	i	27*	i	i	132%*	i	i	i
ONC(=Nc1ccccc1)c1ccc(Cl)cc1	i	i	i	i	i	.	.	.	.
COC(=O)CNC(=O)c1ccc(F)cc1	i	i	i	i	i	.	.	.	.
Cc1sc(NC(=O)C2CCCCC2C(=O)O)c(C(N)=O)c1-c1ccc(C(C)(C)C)cc1 (stereo not given)	i	i	95*	i	i	299%*	i	i	68*
Cc1nn(-c2ccccc2)c2c1C(c1ccc(F)cc1F)C(C#N)=C(N)O2 (stereo not given)	i	i	27*	i	i	183%*	i	i	i
O=C(O)[C@@H]1Cc2ccccc2N1	i	i	i	i	i	.	.	.	.
SMILES	RGS4 block	MrgX1 PAM	MrgX1 ag	MrgX1 antag	RGS4 act	MrgX1 ag confirm	HEK293 Ca flux	HEK293 Ca counter	HEK293 Ca cntr2
Fc1cccc(NCCc2c[nH]c3ccccc23)n1	i	i	28*	i	i	116%*	i	i	i
COc1ccc(-n2c(O)c(/C=N/NS(=O)(=O)c3ccc(C)cc3)c3ccccc3c2=O)cc1OC	i	i	86*	i	-7*	199%*	i	i	67*
O=C1c2ccc([N+](=O)[O-])cc2C(=O)N1Cc1cccnc1	i	i	i	i	i	.	.	.	.
COCC(=O)n1nc(-c2ccccc2)nc1NCc1ccc(N(C)C)cc1	i	i	i	i	i	.	.	.	.
Cc1nc(NS(=O)(=O)c2ccccc2)sc1C(C)(C)C	i	i	i	i	i	.	.	.	.
Brc1ccc([C@H]2CN3CCSC3=N2)cc1	i	i	i	i	i	.	.	.	.
COc1ccc2c(c1)CCCN2C(N)=Nc1ccc(Cl)cc1	i	i	33*	i	i	i	i	i	i
COc1cc(CN2CCCC(N3CCN(c4ccc(F)cc4)CC3)C2)ccc1F (stereo not given)	i	i	i	i	i	.	.	.	.
Cc1ccc(C)c(S(=O)(=O)C(C#N)c2nc3ccccc3nc2N2CCCC2)c1 (stereo not given)	i	i	i	i	i	.	.	.	.
COc1cc(CCC(=O)Nc2ccc(S(=O)(=O)NC3=NCCCCC3)cc2)cc(OC)c1OC	i	i	i	i	i	.	.	.	.
COc1cccc(/C=C2\SC(=S)N(NS(=O)(=O)c3ccccc3)C2=O)c1OC	i	i	i	i	i	.	.	.	.
N/C(=N\N=C/c1ccc(F)cc1)N/N=C\c1ccc(F)cc1	i	i	66*	i	i	499%*	i	i	76*
O=C(CN1CCN(c2ccccn2)CC1)N1c2ccccc2Sc2ccc(C(F)(F)F)cc21	i	i	i	i	i	.	.	.	.
CCOC(=O)C(NC(=O)C1C(C)N1S(=O)(=O)c1ccc(C)cc1)C(=O)OCC (stereo not given)	i	i	i	i	i	.	.	.	.
